Assay outcomes from PubChem.
Myeloid diff 2: compounds promoting myeloid differentiation; 1% of 360,000 active; ER-HoxA9 myeloid progenitors, lysozyme-GFP differentiation, flow cytometry; calls only at 10 µM; AID 624256;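 active = normalized GFP-positive differentiation at or above the plate's own cutoff, the solvent-only control mean plus 3 SD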;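 also: cells exposed to compound for four days before flow analysis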
CendR NRP1 mod: modulators of CendR peptide binding to human neuropilin-1. O14786. FAM-RPARPAR peptide binding to NRP-1, fluorescence polarization. inhibition, % at 25 µM. 0.85% of 360,000 active;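 active = inhibition or corrected inhibition above about 18%, plus a signal ratio from 0.5 to 1.5, limit read from the data, passing the limit was not always enough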
Target sequence (O14786 whole entry, looked up): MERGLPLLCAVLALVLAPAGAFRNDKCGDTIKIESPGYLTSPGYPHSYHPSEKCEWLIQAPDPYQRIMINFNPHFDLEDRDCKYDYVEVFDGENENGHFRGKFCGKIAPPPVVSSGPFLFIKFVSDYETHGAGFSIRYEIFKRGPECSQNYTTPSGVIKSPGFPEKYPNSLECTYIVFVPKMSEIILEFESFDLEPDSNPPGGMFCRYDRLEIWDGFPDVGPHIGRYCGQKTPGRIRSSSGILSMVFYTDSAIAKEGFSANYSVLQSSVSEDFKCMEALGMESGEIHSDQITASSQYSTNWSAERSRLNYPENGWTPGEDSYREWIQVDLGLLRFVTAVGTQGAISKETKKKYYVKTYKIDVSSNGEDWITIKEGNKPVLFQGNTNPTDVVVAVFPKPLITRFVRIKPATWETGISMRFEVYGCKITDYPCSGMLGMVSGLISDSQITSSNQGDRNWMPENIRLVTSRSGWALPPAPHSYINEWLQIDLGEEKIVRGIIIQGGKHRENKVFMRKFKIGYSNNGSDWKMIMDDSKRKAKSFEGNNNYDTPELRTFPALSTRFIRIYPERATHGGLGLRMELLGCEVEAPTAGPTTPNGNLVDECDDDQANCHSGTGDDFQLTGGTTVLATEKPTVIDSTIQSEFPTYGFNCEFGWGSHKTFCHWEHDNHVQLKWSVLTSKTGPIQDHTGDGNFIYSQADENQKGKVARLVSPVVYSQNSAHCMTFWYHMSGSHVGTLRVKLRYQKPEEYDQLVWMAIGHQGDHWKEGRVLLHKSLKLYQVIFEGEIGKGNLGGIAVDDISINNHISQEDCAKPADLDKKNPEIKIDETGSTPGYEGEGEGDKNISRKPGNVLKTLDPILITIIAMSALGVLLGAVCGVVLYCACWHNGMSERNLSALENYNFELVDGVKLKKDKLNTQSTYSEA
ATG4B inh: ATG4B (human) cysteine protease inhibition; ATG4B cleavage of LC3-PLA2, NBD-HPC fluorescence, 1 h; inhibition, % at 8.33 µM; 0.51% of 340,000 active; in the data active = inhibition above about 40%
ABCB6 inh 2: blocks the human ABCB6 transporter; 0.19% of 360,000 active; AID 602162; K562-ABCB6 porphyrin accumulation, flow cytometry, 1 h; stronger effect = lower value; fluorescence ratio to DMSO, % at 10 µM;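 active = fluorescence ratio to DMSO below 75%, the collection mean minus 3 SD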;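 also: signal is porphyrin accumulated inside mitochondria; lower ratio means ABCB6 inhibition with less porphyrin fluorescence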
Exocytosis inh: lytic granule exocytosis inhibition. TALL-104 LAMP-1 surface exposure, flow cytometry; cells stimulated with thapsigargin and PMA. inhibition, % at 10 µM. 0.66% of 360,000 active;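 active = inhibition above about 55%, limit read from the data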
Arrestin-AP2 inh: human beta-arrestin and AP2 interaction inhibition; FITC-arrestin peptide / GST-AP2 beads, flow cytometry; AP2 beta2 appendage carries R879A mutation; AID 504490; 0.31% of 340,000 active; inhibition, % at 10 µM;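 active = inhibition above a set limit, near 3 SD of compounds lacking own fluorescence, cut at about 54% in these data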
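Measured by: flow cytometry, FL1 (488/535 nm); Material: AP2 appendage R879A on GSH beads; Evaluation: percent response; Timing: pre-incubation 12 min, peptide binding 1 h, room temperature; Also added: 50 nM FITC-arrestin peptide; Medium: PBS with 0.05% Tween 20 and 0.1% BSA.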
Each line names hits and unclear results; the compound was inactive in the other large screens. Compounds with a hit are over-represented: about 3.3% of the library has one in this group of screens.

CC1(C)Cc2c(ccc3ccccc23)/C(=C/C(=O)N2CCCCC2)N1	none
O=S(N1CCc2ccccc21)C12CC3CC(CC(C3)C1)C2 (centres undefined)	Myeloid diff 2 active
CN1OC[C@@H]2CN(Cc3cc(Cl)cc(Cl)c3)[C@H](c3cccc(-c4ccc(C#N)cc4)c3)C[C@@H]21	none (no result: ATG4B inh, Arrestin-AP2 inh)
CCN(Cc1cnn(C)c1)Cc1nc(Cc2ccccc2Cl)no1	none
CCN(CC)c1ccc(C2C(C(=O)OCCOC(C)C)=C(C)NC3=C2C(=O)CCC3)cc1 (centres undefined)	none
Oc1cccc(-c2sc3ccccc3c2-c2ccc(OCCN3CCCCC3)cc2)c1	Myeloid diff 2 inconclusive, Exocytosis inh 59 (no result: ATG4B inh, Arrestin-AP2 inh)
COc1ccc(C(=O)Nc2ccnn2C2CCN(C3CCC3)CC2)cc1	Myeloid diff 2 inconclusive
O=C(CCC(=O)c1cccs1)c1cccs1	Myeloid diff 2 active
O=C(NCCC1=CCCCC1)c1coc(=O)c(Br)c1	Myeloid diff 2 inconclusive
CCCN1CCC(NC(=S)Nc2ccc([N+](=O)[O-])cc2)CC1	Exocytosis inh 86
Cc1cccc(N2C(=O)C(Cl)=C(Nc3c(C)n(C)n(-c4ccccc4)c3=O)C2=O)c1C	CendR NRP1 mod 26
CC1CN(C(=O)CNC(=O)Cc2cccc3ccccc23)CC(C)O1 (centres undefined)	none
Cc1ccc(N=C2NC(=O)/C(=C\c3ccsc3)S2)c(C)c1	CendR NRP1 mod 26
CCc1nn(CC(=O)NCCCN2CCOCC2)c(=O)c2cc3c(OC)cccc3n12	Myeloid diff 2 inconclusive
O=C1NC(c2ccc(Cl)c([N+](=O)[O-])c2)Nc2ccccc21 (centres undefined)	none
CCc1nc2ccc(C(=O)Nc3ccc4c(c3)OCC(=O)N4)cn2c1N(C)C(=O)C1CCCCC1	none (no result: ATG4B inh, Arrestin-AP2 inh)
COc1ccc(C(C(=O)NC2CCCC2)N(C(=O)c2snc(C(N)=O)c2N)c2ccccc2OC)cc1OC (centres undefined)	CendR NRP1 mod 32.0
CC(=O)Nc1cccc(-c2csc(C(O)c3ccccc3)n2)c1 (centres undefined)	none (no result: ATG4B inh, Arrestin-AP2 inh)
C=CCn1c(SCc2ccc(Cl)cc2)nc2c1c(=O)[nH]c(=O)n2C	CendR NRP1 mod 26
CCOC(=O)C1=C(N)Oc2cc(O)ccc2C1c1cccc([N+](=O)[O-])c1 (centres undefined)	none (no result: Myeloid diff 2)
CNS(=O)(=O)c1cc(Nc2ncnc3sccc23)ccc1C	none
COc1cccc(CNC(=O)CCC2CCCN(C(=O)c3cc4ccccc4o3)C2)c1 (centres undefined)	none
O=C(CSc1nnc(Cc2ccccc2)n1Cc1ccccc1)NCc1ccco1	CendR NRP1 mod 30
CC(C)(C)c1ccc(Oc2ccc(N)cn2)cc1	Myeloid diff 2 active
N=c1n(CCN2CCCCC2)c2ccccc2n1CC(=O)c1cccc([N+](=O)[O-])c1	Myeloid diff 2 active
Cc1ccc(/C=C/c2onc(C)c2S(=O)(=O)N2CCC(C(=O)NC(C)(C)C)CC2)cc1	none
CC(C)Cn1c(N)c(C(=O)NCC2CCCO2)c2nc3ccccc3nc21 (centres undefined)	Myeloid diff 2 active
CC(=O)Nc1ccc(S(=O)(=O)NC(C)CCc2ccccc2)cc1 (centres undefined)	none
CNC(=O)C[C@@H]1CC[C@@H]2[C@H](COC[C@H](O)CN2S(=O)(=O)c2ccccc2Cl)O1	CendR NRP1 mod 32 (no result: ATG4B inh, ABCB6 inh 2, Arrestin-AP2 inh)
COc1ccccc1CNC(=O)c1c(N)n(CCCN2CCOCC2)c2nc3ccccc3nc12	Myeloid diff 2 inconclusive, Exocytosis inh 71.5
COC(=O)C(=O)C/C(=N/Nc1ncnc2ccccc12)c1ccc(Cl)cc1	Myeloid diff 2 active
Cc1ccc(NC2=Nc3ccccc3CC2)cc1	none (no result: Myeloid diff 2)
O=C(NN=C1CCCCCCCCCCC1)c1ccccc1F	CendR NRP1 mod 28
CC(C)CCNC(=O)C1CC(c2ccccc2C(F)(F)F)=NO1 (centres undefined)	none
O=C(Cc1ccccc1)NCCc1cccc(Cl)c1	CendR NRP1 mod 26
CN1CCc2c(sc(NC(=O)c3ccc(S(=O)(=O)N4CCCCCC4)cc3)c2C(N)=O)C1	Myeloid diff 2 active
O=C(CCNC(=O)c1ccc(Br)cc1)NC1CCCCCC1	none
Cn1cc(S(=O)(=O)NC[C@H]2O[C@@H](n3cnc4c(N)ncnc43)[C@H](O)[C@@H]2O)cn1	Myeloid diff 2 active
COC(=O)CCC(C)C1CCC2C3C(OC(C)=O)CC4CC(O)CCC4(C)C3CC(O)C12C (centres undefined)	none (no result: ATG4B inh, Arrestin-AP2 inh)
O=C1[C@H]2[C@H](C=CC[C@H]2C(=O)N2CCN(c3ccccc3)CC2)CCN1Cc1ccc(Cl)c(Cl)c1	none
CCOc1ccccc1C(=O)NCC(=O)Nc1ccc(-c2ccccc2)cc1	none
C[C@H](CO)N1C[C@H](C)[C@@H](CN(C)S(C)(=O)=O)Oc2ccc(NC(=O)CCC(F)(F)F)cc2C1=O	none
Cc1ccccc1NC(=O)/C(=C/c1ccco1)c1ccccc1	none
Nc1c(C(=O)NCc2ccccc2)c2nc3ccccc3nc2n1-c1ccc2c(c1)OCO2	Myeloid diff 2 active
CC(C)[C@H](CO)Nc1nc(Nc2ccc(Cl)c(C(=O)O)c2)c2ncn(C(C)C)c2n1	none
Cc1cccc(-c2noc(-c3ccno3)n2)c1	none
Cc1ccc(S(=O)(=O)N(CC(=O)NCc2ccc(F)cc2)C(=O)N2CCN(C)CC2)cc1	none
COCCCNC(=O)CCCn1c(=O)c2ccccc2n(CC(=O)Nc2c(C)cc(C)cc2C)c1=O	Myeloid diff 2 active
C=CCn1nc(-c2ccccc2)cc1C(=O)OCC	CendR NRP1 mod 28
S=C(Nc1ccc(Cl)cc1)NC1CCN(Cc2ccccc2)CC1	Exocytosis inh 69
O=C(Cn1cnnn1)OCC(=O)c1ccc(Cl)s1	Myeloid diff 2 active
COCOc1ccc(C=O)cc1OCOC	CendR NRP1 mod 22.1
CCOC(=O)c1c(C)[nH]c(C(=O)OCc2ccccc2)c1C	none
CCC(Oc1ccccc1)C(=O)Nc1ncc([N+](=O)[O-])s1 (centres undefined)	none
CC(/C=C1\SC(=S)N(CCCC(=O)Nc2ccc(C(=O)O)c(O)c2)C1=O)=C\c1ccccc1	ATG4B inh 41 (no result: Myeloid diff 2, CendR NRP1 mod, ABCB6 inh 2, Exocytosis inh, Arrestin-AP2 inh)
CCc1ccccc1NC(=O)c1ccc(CN2CCC(Cc3ccccc3)CC2)cc1	CendR NRP1 mod 32
Cc1cccc(-n2ncc3c(NCc4ccccc4)ncnc32)c1	Myeloid diff 2 active
COC(=O)C(Cc1c[nH]c2ccccc12)NC(=O)c1cccs1 (centres undefined)	none
CCC(=O)Nc1cccc(C(=O)c2ccccc2)c1	none
COc1ccc(NC(=O)c2ccccc2[N+](=O)[O-])cc1	none
COc1ccc(NC(=O)CSc2n[nH]c(-c3ccco3)n2)cc1	Myeloid diff 2 active
CCOc1cccc(C(=O)N(Cc2ccco2)C2CCS(=O)(=O)C2)c1 (centres undefined)	none
CSc1ccc(/C=c2\s/c(=C\C(=O)C(C)(C)C)n(CC(=O)NCCC3=CCCCC3)c2=O)cc1	none
O=C(Cn1cnc2cc([N+](=O)[O-])ccc2c1=O)NCCc1ccc(Cl)cc1	CendR NRP1 mod 20
COc1cc(C(=O)Nc2ccccc2N2CCN(S(C)(=O)=O)CC2)cc(OC)c1OC	none
CC1=NN2C(=N)/C(=C\c3cc(C)n(-c4ccccc4)c3C)C(=O)N=C2S1	none
